# How the values were obtained:
# melanocytes = settings: 1 mM for 48 h; cited from earlier work
# B16F10 cells = assay: Anti-melanogenesis activity on B16F10 murine melanomas; type: cell-based; settings: 20 μg/ml, 72 h
# Summary of the method: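 B16F10 murine melanoma cells (ATCC; DMEM with 10 % FBS) are seeded in 6-well plates and held 24 h in a CO₂ incubator, then exposed to test compound for 72 h. Cells are washed with 1xPBS, dissolved in 10 % NaOH at 60 °C for 1 h, and melanin is read at 450 nm. % anti-melanogenesis = 100 − (Mt/Mc × 100) versus untreated control. Triplicate, three independent experiments; mean ± SD.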
# human melanocytes = settings: doses between 1.25 and 10 μM; cited from earlier work
# tyrosinase = settings: treating hyperpigmentation disorders; cited from earlier work
# [1] = test system: cultured human melanoma cells; settings: cited from earlier work
compound,measurement,setting,value
"O=C1O[C@H]([C@@H](O)CO)C([O-])=C1OP(=O)([O-])[O-].O=C1O[C@H]([C@@H](O)CO)C([O-])=C1OP(=O)([O-])[O-].[Mg+2].[Mg+2].[Mg+2] [MAP, Magnesium ascorbyl phosphate]",cytotoxic or cell growth inhibiting effects,melanocytes,no noticeable cytotoxic or cell growth inhibiting effects
O=c1cc(CO)occ1O [kojic acid],% Anti-melanogenesis,B16F10 cells,44.54 ± 2.47%
"COc1cc(/C=C/C(=O)CC(=O)/C=C/c2ccc(O)c(OC)c2)ccc1O [CC, Curcumin]",melanocyte viability,human melanocytes,without affecting melanocyte viability
CC(=O)Cc1cc(=O)c2c(C)cc(O)c([C@@H]3O[C@H](CO)[C@@H](O)[C@H](O)[C@H]3O)c2o1 [aloesin],pigmentation reduction,tyrosinase,34%
"OC[C@H]1O[C@H](Oc2ccc(O)cc2)[C@H](O)[C@@H](O)[C@@H]1O [AA, Alpha arbutin]",melanin content and tyrosinase activity,[1]; 0.25–0.5 mM,decreased melanin content and tyrosinase activity in a dose-dependent manner
same,cell proliferation,[1]; 0.25–1 mM,no effect on cell proliferation
OC[C@H]1O[C@@H](Oc2ccc(O)cc2)[C@H](O)[C@@H](O)[C@@H]1O [arbutin],pigmentation reduction,tyrosinase,43.5%
